HCV core dimer: inhibitors of HCV core protein dimerization, primary screen, biochemical, TR-FRET, high-throughput | inhibition, % at 5 µM | TR-FRET GST/Flag-core106 dimerization, 1536-well | AID 1899, 2009 | 300,000 tested, 0.33% active;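 active means inhibition above the mean of all tested compounds plus 3 SD, set per screening campaign, cut at about 45% in these data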
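Material: Tagged HCV core106 pair (GST and Flag) | Amount: GST-core106 13.5 nM, Flag-core106 17 nM | Medium: KF-containing HEPES buffer, pH 7.45, DTT, CHAPS, BSA | Reagent: Eu donor and XL665 acceptor anti-tag antibodies | Schedule: 4 h at 22.5 °C | Technique: Time-resolved FRET, ex 340 nm, em 617 and 671 nm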
rCAG binder: binders of r(CAG) RNA repeats, primary screen, biochemical, fluorescence; AID 651821, 2012; inhibition, % at 3 µM; r(CAG) RNA repeat, TO-PRO-1 dye displacement fluorescence; 370,000 tested, 1.3% active;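 active means inhibition above the plate cutoff, the mean of all test compounds on that plate plus 3 SD, cut at about 35% in these data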;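 further: 0% = DMSO alone and 100% = 100 µM mitoxantrone as full dye displacement; higher means more dye released from RNA so lower well fluorescence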
TAAR1 antagonist: human TAAR1 antagonists, primary screen, Fluo-8 calcium fluorescence, CHO RD-HGA16 cells | Trace amine-associated receptor 1 (Homo sapiens), Q96RJ0 | antagonist | inhibition, % at 3 µM | 360,000 tested, 1.5% active | AID 624466, 2012;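 active means inhibition above a per-plate cutoff, the mean inhibition of test compounds on that plate plus 3 SD, cut at about 49% in these data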;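 further: 0% = DMSO plus EC80 beta-PEA response and 100% = DMSO alone without agonist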
Target sequence (Q96RJ0 whole entry, looked up): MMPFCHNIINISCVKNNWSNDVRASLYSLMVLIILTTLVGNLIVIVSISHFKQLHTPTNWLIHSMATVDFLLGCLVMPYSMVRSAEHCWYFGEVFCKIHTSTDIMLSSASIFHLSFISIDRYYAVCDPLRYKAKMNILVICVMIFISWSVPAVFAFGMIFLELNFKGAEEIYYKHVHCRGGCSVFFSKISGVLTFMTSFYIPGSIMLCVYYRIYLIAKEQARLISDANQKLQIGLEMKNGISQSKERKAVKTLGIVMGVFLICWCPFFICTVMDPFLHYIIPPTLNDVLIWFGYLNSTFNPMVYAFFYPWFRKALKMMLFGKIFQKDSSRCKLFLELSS
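Test system: RD-HGA16 CHO cells with stable hTAAR1 and Gα16 / Probe or stimulus: EC80 β-phenethylamine stimulus / Times: seeding 17-24 h prior, 75-min 37 °C, 30-min RT dye loading / Detection: Fluo-8 calcium-sensitive fluorescence / Read-out basis: % inhibition scaled between DMSO and EC80 PEA controls / Repeats: singlicate, one well per test compound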
HCV NS3 hel inh: inhibitors of HCV NS3 helicase, primary screen, biochemical, Cy5 molecular beacon fluorescence. Hepatitis C virus NS3 helicase. NS3 helicase DNA unwinding. inhibition, % at 10.9 µM. 290,000 tested, 0.56% active. AID 1800, 2009;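 active means inhibition above the mean of all tested compounds plus 3 SD, set per campaign, cut at about 35% in these data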;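 further: 0% = DMSO wells and 100% = thioflavine S control wells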
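assay system = NS3 helicase fragment of HCV | buffer or medium = MOPS pH 6.5, MgCl2, DTT, Tween20, BSA | timing = 60 min unwinding reaction at 25 °C after ATP addition | signal = Cy5 beacon fluorescence read at start and 1 h | read-out basis = % inhibition of unwinding | control set = low DMSO, high thioflavine S at 110 µM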
TAAR1 ag: human TAAR1 agonists, primary screen, Fluo-8 calcium fluorescence, CHO RD-HGA16 cells; vehicle wells 0%, saturating PEA agonist 100%; activation, % at 3 µM; Trace amine-associated receptor 1 (Homo sapiens), Q96RJ0; AID 624467, 2012; 360,000 tested, 0.99% active;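 active means activation above the mean activation of all test compounds in the run plus 3 SD, cut at about 38% in these data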
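Repeats: no replicates (n 1) | Material: CHO-derived RD-HGA16 cells with stable Gα16 and human TAAR1 | Technique: Kinetic Fluo-8 calcium fluorescence | Schedule: 17-24 h seeding, 75 min 37 °C dye, 30 min RT | Evaluation: % activation from peak over basal fluorescence ratio, DMSO-to-PEA scaled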
Active calls of the source: *; x = no result given; ! = a repeat was not active. Hits are enriched below; roughly 3.7% of the tested compounds scored in any of these assays.

SMILES	HCV core dimer	rCAG binder	TAAR1 antagonist	HCV NS3 hel inh	TAAR1 ag
CC(C)c1c(C(=O)N/N=C/c2ccco2)nnn1-c1nonc1N	2	-1	-6	13	43*
Cc1ccccc1C(=O)N(C)[C@H]1C[C@H]2c3[nH]c4c(-c5ccccc5)cccc4c3CCN2C[C@H]1[C@H](C)O	x	9	x	x	x
CCC(=O)Nc1cccc(NC(=O)CSc2nnnn2Cc2ccccc2)c1	-2	-3	-4	-9	5
O=C(O)c1ccc2c(c1)C(=O)/C(=C/c1ccccc1)C2=O	-29	21	-9	5	4
COc1ccc(OC)c(S(=O)(=O)NCC2CCN(C(=O)C(=O)c3cccs3)CC2)c1	x	3	-5	x	1
COc1ccc(-c2nnn3c2C2c4cc(-c5cccc(F)c5)ccc4CCN2C(=O)C3)cc1 (stereo not drawn)	x	6	-27	x	9
CC1=NN(c2ccccc2)C(=O)/C1=C\c1ccc(Oc2ccc([N+](=O)[O-])cc2[N+](=O)[O-])cc1	61*	26	-3	12	23
Cc1ccc2nc(SCC(=O)c3ccc(O)cc3O)[nH]c2c1	-2	6	-30	7	41*
CCCCN1CNC(=S)N(CCc2ccccc2)C1	-2	-6	-2	6	4
CN1C(=O)C(c2cn(C)c3ccccc23)(c2cn(C)c3ccccc23)c2ccccc21	x	14	x	x	x
CC(=O)Nc1ccc2c(O)cc(S(=O)(=O)O)cc2c1	x	2	-4	x	1
O=S1(=O)c2ccccc2N=NN1Cc1ccc(Cl)cc1	47*	24	4	11	15
COc1ccc(N2CCN(C(=O)c3ccc4c(c3)NC(=O)C(CSCc3cccc(F)c3)N4)CC2)cc1 (stereo not drawn)	34	x	x	14	x
O=S(=O)(c1ccc2ccccc2c1)N1CCOCC1	-2	4	1	-7	4
CC(C)c1ccccc1NC(=O)Nc1nc(C(N)Cc2ccc(C(F)(F)F)cc2)cs1 (stereo not drawn)	x	14	37	x	38*
CCc1cccc(NC(=O)C2CCN(c3ncnc4sc(C)c(C)c34)CC2)c1	x	7	53*	x	9
O=C1[C@H]2[C@@H](c3ccccc3)N[C@]3(CCCN(Cc4ccc(C(F)(F)F)cc4)C3=O)[C@H]2C(=O)N1Cc1ccccc1	x	0	50*	x	12
COCc1cc(N2CCNC[C@@H]2C)ccc1N1C[C@@H](C)O[C@@H](C)C1	x	4	-14	x	1
Cc1ccccc1-c1nnn(Cc2cccc(S(=O)(=O)N3CCOCC3)c2)n1	x	1	60*	x	10
CCN(c1ccc(OC)cc1)S(=O)(=O)c1nnc(NC(=O)COc2ccc(C)cc2)s1	56*	x	x	16	x
COc1ccc(NC(=O)C(C)Oc2ccc(/C(C)=N\O)cc2)cc1 (stereo not drawn)	-3	-5	6	-10	55*
COc1cccc(N=Nc2ccc3cccnc3c2O)c1	-14	15	74*	32	37
COc1ccc(C(=O)Nc2cccc(NC(C)=O)c2)cc1OC	-1	-2	-12	6	3
O=C(COc1ccc(S(=O)(=O)N2CCCC2)cc1Cl)Nc1ccc2c(c1)OCO2	12	1	50*	9	10
COc1cc(NS(=O)(=O)c2ccc(N/C=C\C(=O)c3ccc(C)cc3)cc2)nc(OC)n1	24	17	6	16	0
SMILES	HCV core dimer	rCAG binder	TAAR1 antagonist	HCV NS3 hel inh	TAAR1 ag
N#C/C(=C/c1ccc(N2CCOCC2)o1)c1nc2ccccc2[nH]1	-91	-29	28	-4	49*
COc1cccc(S(=O)(=O)NCc2ccc(C(=O)Nc3cccc(Cl)c3)cc2)c1	8	6	50*	-8	9
COc1cccc(Cn2cccc(NC(=O)Nc3ccc(C#N)cc3)c2=O)c1	-7	12	53*	0	8
Cc1ccc(NC(=O)c2sc3nc4c(c(-c5ccco5)c3c2N)CCC4)cc1	10	24	-3	27	2
CN(C)c1ccc(C=Nc2ccccc2)cc1	0	2	-18	8	0
Cc1cc(NS(=O)(=O)c2ccc(NC(=O)COc3ccccc3[N+](=O)[O-])cc2)no1	18	33	-25	7	1
Cc1cc(C)c2c(c1)[C@@H]1C=CC[C@@H]1[C@H](c1ccc(S(=O)(=O)N3CCOCC3)cc1)N2	84*	25	15	16	1
O=S(=O)(c1ccc2nc(-c3ccco3)c(-c3ccco3)nc2c1)N1CCOCC1	59*	69*	-14	33	5
Cc1ccc(C=NNC(=O)CSc2nc3sc4c(c3c(=O)n2-c2ccccc2)CCCC4)s1	x	11	x	x	x
Cc1cc(/C=C2\C(=N)N3N=CSC3=NC2=O)c(C)n1Cc1ccccc1	10	25	-7	35	34
Cc1ccc(NC(=O)COc2ccccc2C#N)cc1S(=O)(=O)N1CCCCCC1	x	4	52*	x	8
C=CCN=C1NC(c2cccc(C(F)(F)F)c2)C(C(=O)OC)=C(C)N1Cc1ccccc1C(F)(F)F (stereo not drawn)	x	0	-3	x	4
COCCN1C(=O)/C(=C/c2ccc(OCc3ccc(C(=O)O)cc3)c(OC)c2)SC1=Nc1ccccc1	25	29	73*	29	19
CCN(CC)C(=O)CC[C@H]1CC[C@]2(CCCN(C(=O)C3CCCC3)C2)O1	x	0	x	x	x
CC(=O)c1ccc([C@H](O)[C@H](C)C(=O)N(C)c2ccccc2)cc1	x	0	x	x	x
CCC(=O)N[C@@H]1C[C@@H]2O[C@@H](CO)CC[C@@H]2O[C@@H]1CCc1ccc(-c2cccc(OC)c2)cc1	x	0	x	x	x
COc1ccccc1CNc1nc(Nc2cccc(-c3cnco3)c2)c2sccc2n1	x	8	76*	x	2
CC(=O)Nc1cc(-c2ccccc2N(C)C)cn2c(-c3ccccc3)cnc12	x	6	40	x	19
CC(=O)Nc1ccc(CNc2nc(NCc3cccs3)nc3ccsc23)cc1	x	1	49*	x	36
N#C/C(=C(/O)CSc1nnc(Cc2cccs2)n1C1CCCCC1)c1nc2ccccc2[nH]1	63*	23	6	9	0
COc1ccc(CNC(=O)OC23CN(C(=O)OC(C)C)N(C(=O)OC(C)C)CC2(O)CN(S(=O)(=O)c2ccc(C)cc2)C3)cc1OC (stereo not drawn)	x	3	28	x	7
Cc1ccc(OCC(O)CNCc2ccccc2)cc1C (stereo not drawn)	-7	-5	-28	-13	6
O=C(N/N=C/c1cccnc1)c1ccc(NC(=O)C(c2ccccc2)c2ccccc2)cc1	6	14	57*	-14	8
O=C(Cc1coc2ccc3ccccc3c12)N1CCN(c2ncccn2)CC1	53*	5	2	2	15
